From ChEMBL document CHEMBL3352256 (J Med Chem, 2014)

What was measured:
[1] = system: Human T-cell leukemia virus type I; assay: Inhibition of HTLV-1 protease at 80 uM using (RE(Edans)TKVLVVQPK(Dabsyl)R) substrate by fluorescence-based assay
In short: (§1)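 HTLV-1 PR (aspartic protease, homodimer) activity was measured in a fluorescence-based assay. Inhibitors were tested at 80, 40 and 8 μM, and the read-out was percent inhibition. A percentage efficiency index (PEI) was then calculated from the percent inhibition value and the molecular weight.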

[2] = system: Human T-cell leukemia virus type I; assay: Inhibition of HTLV-1 protease at 40 uM using (RE(Edans)TKVLVVQPK(Dabsyl)R) substrate by fluorescence-based assay; in short: as §1
[3] = system: Human T-cell leukemia virus type I; assay: Inhibition of HTLV-1 protease at 8 uM using (RE(Edans)TKVLVVQPK(Dabsyl)R) substrate by fluorescence-based assay; in short: as §1
[4] = Inhibition of HTLV-1 protease; design: species or system Human T-cell leukemia virus type I

Ki [4] | Structure (SMILES) | inhibition [1] | inhibition [2] | inhibition [3]
– | CC(C)(C)NC(=O)[C@@H]1CNCCN1C[C@@H](O)C[C@@H](Cc1ccccc1)C(=O)N[C@H]1c2ccccc2C[C@H]1O | 60.8% | 45.1% | 16.8%
> 20 µM | CC(C)CN(C[C@@H](O)[C@H](Cc1ccccc1)NC(=O)O[C@H]1CCOC1)S(=O)(=O)c1ccc(N)cc1 | – | – | –
> 20 µM | CC(C)(C)NC(=O)[C@@H]1C[C@@H]2CCCC[C@@H]2CN1C[C@@H](O)[C@H](Cc1ccccc1)NC(=O)[C@H](CC(N)=O)NC(=O)c1ccc2ccccc2n1 | – | – | –
> 20 µM | Cc1c(O)cccc1C(=O)N[C@@H](CSc1ccccc1)[C@H](O)CN1C[C@H]2CCCC[C@H]2C[C@H]1C(=O)NC(C)(C)C | – | – | –
3.5 µM | CC(C)(C)NC(=O)[C@@H]1CN(Cc2cccnc2)CCN1C[C@@H](O)C[C@@H](Cc1ccccc1)C(=O)N[C@H]1c2ccccc2C[C@H]1O | 95.4% | 91.2% | 71.8%
